Data on one compound can be found in ChEMBL document CHEMBL1145138, “Design and synthesis of 4-azaindoles as inhibitors of p38 MAP kinase” (J Med Chem, 2003).

A short description of data set [1]: T 1/2 at a dose of 10 mg/Kg administered intravenously in female hanover-wistar rat. It is filed as ADME, organism-based. Particulars: in vivo, iv. The method, boiled down:
(§1)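 Female Wistar/Han rats weighing 180–220 g, 3 per dose regime, received a single 10 mg/kg IV bolus in 50% cyclodextran/water. Blood was drawn under CO₂:O₂ (60:40) via orbital sinus or cardiac puncture at 1, 3, 6, 8 and 24 h. Plasma was protein-precipitated with acetonitrile, diluted in 50 mM formate buffer and quantified by LC/MS.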

Data set [2] is described as follows: T max at a dose of 10 mg/Kg administered intravenously in female hanover-wistar rat. Format: ADME, organism-based. The note with it: in vivo, iv. A digest of the protocol:
as §1

Data set [3] can be described thus: AUC at a dose of 10 mg/Kg administered intravenously in female hanover-wistar rat. Particulars: plasma, iv. Format: ADME, organism-based. A digest of the protocol:
as §1

The nature of data set [4]: AUC at a dose of 10 mg/Kg administered perorally in female hanover-wistar rat. It is filed as ADME, organism-based. The note with it: plasma, po. The method, boiled down: (§2)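 Female Wistar/Han rats (180–220 g, n=3 per regime) received a single 10 mg/kg oral suspension in 0.9% NaCl, 0.5% Na-CMC, 0.4% polysorbate 80 and 0.9% benzyl alcohol. Blood was taken at 1, 3, 6, 8 and 24 h by orbital sinus or cardiac puncture. Plasma drug was measured by LC/MS after acetonitrile precipitation; the comparison arm was a 10 mg/kg IV bolus.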

Data set [5] in a line: Bioavailability at a dose of 10 mg/Kg administered perorally in female hanover-wistar rat. Format: ADME, organism-based. The note with it: in vivo, po. The method, boiled down: as §2
Data set [6] in a line: CL at a dose of 10 mg/Kg administered intravenously in female hanover-wistar rat. Format: ADME, organism-based. Particulars: in vivo, iv. The method, boiled down: as §1
A short description of data set [7]: C max at a dose of 10 mg/Kg administered intravenously in female hanover-wistar rat. It is filed as ADME, organism-based. More on the design: dose 10 mg/Kg, route intravenous. The note with it: in vivo, iv. The method, boiled down:
as §1

Data set [8] is described as follows: C max at a dose of 10 mg/Kg administered perorally in female hanover-wistar rat. Format: ADME, organism-based. Also on record: dose 10 mg/Kg, route oral. The note with it: in vivo, po. A digest of the protocol:
as §2

A short description of data set [9]: Partition coefficient (logP). Format: physicochemical. The note with it: octanol/water.
For another data set, the species on record is Homo sapiens. As to the kind of experiment: Caco-2 permeability was determined; activity value is 5.8*10e-5. Format: ADME. (In general: Passage across Caco-2 layers is used to estimate intestinal permeability.)
Data set [10] has as its target Cyclin-dependent kinase 1 (Homo sapiens, UniProt P06493). As to the kind of experiment: Inhibition of Cyclin-dependent kinase 1.
Data set [11] concerns the target Cyclin-dependent kinase 3 (Homo sapiens, UniProt Q00526). As to the kind of experiment: Inhibition of Cyclin-dependent kinase 3.
The target in data set [12] is Tyrosine-protein kinase Fyn (Homo sapiens, UniProt P06241). As to the kind of experiment: Inhibition of p55 Fyn kinase.
Data set [13] concerns the target T1, Inhibitor of nuclear factor kappa-B kinase subunit beta (Homo sapiens, UniProt O14920).
T1 sequence (O14920 whole entry): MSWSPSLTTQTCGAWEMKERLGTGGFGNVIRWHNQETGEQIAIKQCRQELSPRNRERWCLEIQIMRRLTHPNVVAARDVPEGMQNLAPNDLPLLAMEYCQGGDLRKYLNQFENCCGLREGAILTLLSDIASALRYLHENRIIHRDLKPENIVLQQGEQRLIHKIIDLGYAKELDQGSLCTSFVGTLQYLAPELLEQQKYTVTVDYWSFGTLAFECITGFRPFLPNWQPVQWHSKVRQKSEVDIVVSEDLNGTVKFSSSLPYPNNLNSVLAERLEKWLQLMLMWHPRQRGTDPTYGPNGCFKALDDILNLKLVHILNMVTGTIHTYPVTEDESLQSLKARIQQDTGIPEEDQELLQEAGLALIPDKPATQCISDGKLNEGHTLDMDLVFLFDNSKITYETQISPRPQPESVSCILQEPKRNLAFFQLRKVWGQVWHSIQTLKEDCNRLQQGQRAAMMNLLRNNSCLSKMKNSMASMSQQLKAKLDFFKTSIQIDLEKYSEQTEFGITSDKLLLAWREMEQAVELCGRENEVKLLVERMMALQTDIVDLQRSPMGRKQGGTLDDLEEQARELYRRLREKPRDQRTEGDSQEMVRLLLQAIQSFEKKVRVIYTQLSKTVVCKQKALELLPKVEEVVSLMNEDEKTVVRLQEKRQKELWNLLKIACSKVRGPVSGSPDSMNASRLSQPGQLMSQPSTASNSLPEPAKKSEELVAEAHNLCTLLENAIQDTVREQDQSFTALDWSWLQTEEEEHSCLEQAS
As to the kind of experiment: Inhibition of I-kappa-B-kinase beta.

Data set [14] concerns the target MAP kinase-activated protein kinase 2 (Homo sapiens, UniProt P49137). As to the kind of experiment: Inhibition of MAP kinase-activated protein kinase 2.
Data set [15] deals with T2, Mitogen-activated protein kinase 14 (Homo sapiens, UniProt Q16539). As to the kind of experiment: In vitro inhibitory concentration against Mitogen-activated protein kinase p38 alpha.
Data set [16] concerns the target T2, Mitogen-activated protein kinase 14. As to the kind of experiment: Inhibition of Mitogen-activated protein kinase p38 alpha. A digest of the protocol: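 Human recombinant active p38α (5 nM) in MOPS pH 7.4 buffer (40 mM MgCl₂, 1 mM DTT, β-glycerophosphate, EGTA, orthovanadate) was preincubated 10 min at room temperature with compound (0–10 μM, DMSO). Reaction was started with γ-[³³P]ATP (50 μM) and MBP (35 μM), run 30 min at 30 °C, then captured on phosphocellulose, acid-washed and counted. IC50 was fitted as fractional activity = 1/([I]/IC50 + 1).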

The target in data set [17] is Mitogen-activated protein kinase; ERK1/ERK2 (Homo sapiens, UniProt P27361+P28482). As to the kind of experiment: Inhibition of Mitogen-activated protein kinase ERK. It is filed as protein assay.
The target of data set [18] is cAMP-dependent protein kinase (PKA) (Homo sapiens, UniProt P22694+P17612+P22612). As to the kind of experiment: Inhibition of Protein kinase A (PKA). It is filed as protein assay.
For data set [19], the target named is Mitogen-activated protein kinase 14 (Rattus norvegicus) (UniProt P70618). As to the kind of experiment: In vivo percent inhibition of LPS stimulated TNF alpha synthesis in rat at a concentration of 30 mg/kg. Also on record: dose 30 mg/kg. Format: functional, organism-based. The method, boiled down:
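Female Wistar/Han rats, 8 per group, were dosed orally at −30 min with compound in CMC vehicle (0.9% NaCl, 0.5% Na-CMC, 0.4% polysorbate 80, 0.9% benzyl alcohol) or with vehicle alone. LPS 50 μg/kg was given ip at 0 h. At 1.5 h, blood was taken by cardiocentesis after CO₂ euthanasia, and serum TNFα was measured by ELISA against vehicle controls.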

The target of a further data set is MAP kinase p38 (Homo sapiens, UniProt O15264+Q15759+Q16539+P53778). As to the kind of experiment: In vitro inhibition of LPS induced p38-related TNFalpha release by THP-1 cells. It is filed as functional, cell-based. The method, boiled down:
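THP-1 cells at 2.5×10⁶ cells/mL in RPMI with 15% FBS and 0.02 mM 2-mercaptoethanol were preincubated 30 min at 37 °C with compound in DMSO-containing medium (DMSO stated as 5% final). LPS was then added at 0.5 μg/mL final for a further 2 h. Supernatant TNFα was read by trapping ELISA with two anti-TNFα antibodies.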

Data set [20] addresses Mitogen-activated protein kinase 8 (Homo sapiens, UniProt P45983). As to the kind of experiment: Inhibition of c-Jun N-terminal kinase 1.
Data set [21] deals with Interleukin-1 receptor-associated kinase 1 (Homo sapiens, UniProt P51617). As to the kind of experiment: Inhibition of interleukin-1 receptor-associated kinase 1.

Molecules are shown by their SMILES. Some results are limits rather than exact numbers.

T2 sequence (Q16539 whole entry): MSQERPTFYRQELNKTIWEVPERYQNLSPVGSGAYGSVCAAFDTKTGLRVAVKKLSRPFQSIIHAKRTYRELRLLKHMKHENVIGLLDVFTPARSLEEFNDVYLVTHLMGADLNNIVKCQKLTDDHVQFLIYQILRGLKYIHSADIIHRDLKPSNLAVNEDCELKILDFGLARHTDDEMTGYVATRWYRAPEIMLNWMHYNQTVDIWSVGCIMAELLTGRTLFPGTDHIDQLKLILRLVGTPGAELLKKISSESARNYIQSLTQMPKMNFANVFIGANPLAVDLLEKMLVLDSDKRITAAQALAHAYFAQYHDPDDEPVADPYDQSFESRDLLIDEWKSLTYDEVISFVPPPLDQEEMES
Chain of Interleukin-1 receptor-associated kinase 1 (P51617 whole entry): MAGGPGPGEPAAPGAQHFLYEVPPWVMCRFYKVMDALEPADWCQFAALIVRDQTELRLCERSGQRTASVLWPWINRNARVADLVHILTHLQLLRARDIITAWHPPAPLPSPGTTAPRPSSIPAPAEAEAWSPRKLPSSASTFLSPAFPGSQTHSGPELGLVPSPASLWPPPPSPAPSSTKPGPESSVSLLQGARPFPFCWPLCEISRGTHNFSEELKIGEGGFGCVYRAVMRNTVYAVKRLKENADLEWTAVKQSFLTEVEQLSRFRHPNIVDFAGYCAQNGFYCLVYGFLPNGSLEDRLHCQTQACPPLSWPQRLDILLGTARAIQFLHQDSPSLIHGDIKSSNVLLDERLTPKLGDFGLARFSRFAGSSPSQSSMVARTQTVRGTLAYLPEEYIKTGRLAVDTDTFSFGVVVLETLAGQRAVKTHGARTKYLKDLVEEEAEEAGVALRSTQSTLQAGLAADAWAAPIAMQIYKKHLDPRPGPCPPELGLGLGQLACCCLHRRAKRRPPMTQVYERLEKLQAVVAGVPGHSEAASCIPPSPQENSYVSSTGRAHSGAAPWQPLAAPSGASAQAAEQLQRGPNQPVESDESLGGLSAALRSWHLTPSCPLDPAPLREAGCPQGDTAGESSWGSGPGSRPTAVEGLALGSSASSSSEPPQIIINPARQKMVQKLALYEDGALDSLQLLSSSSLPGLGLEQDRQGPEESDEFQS
Chain of Cyclin-dependent kinase 1 (P06493 whole entry): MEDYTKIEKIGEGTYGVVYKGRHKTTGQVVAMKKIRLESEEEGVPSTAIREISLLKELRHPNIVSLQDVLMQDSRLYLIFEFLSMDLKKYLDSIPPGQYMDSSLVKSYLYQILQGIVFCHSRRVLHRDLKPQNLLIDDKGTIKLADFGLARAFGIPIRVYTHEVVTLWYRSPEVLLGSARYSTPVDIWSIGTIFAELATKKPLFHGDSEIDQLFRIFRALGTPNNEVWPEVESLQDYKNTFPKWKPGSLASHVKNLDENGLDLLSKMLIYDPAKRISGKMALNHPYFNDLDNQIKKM
Chain of Mitogen-activated protein kinase 14 (Rattus norvegicus) (P70618 whole entry): as the sequence (Q16539 whole entry) above, with I17V, L48H, T263A, D321E, L332F counted along it
Chain of Tyrosine-protein kinase Fyn (P06241 whole entry): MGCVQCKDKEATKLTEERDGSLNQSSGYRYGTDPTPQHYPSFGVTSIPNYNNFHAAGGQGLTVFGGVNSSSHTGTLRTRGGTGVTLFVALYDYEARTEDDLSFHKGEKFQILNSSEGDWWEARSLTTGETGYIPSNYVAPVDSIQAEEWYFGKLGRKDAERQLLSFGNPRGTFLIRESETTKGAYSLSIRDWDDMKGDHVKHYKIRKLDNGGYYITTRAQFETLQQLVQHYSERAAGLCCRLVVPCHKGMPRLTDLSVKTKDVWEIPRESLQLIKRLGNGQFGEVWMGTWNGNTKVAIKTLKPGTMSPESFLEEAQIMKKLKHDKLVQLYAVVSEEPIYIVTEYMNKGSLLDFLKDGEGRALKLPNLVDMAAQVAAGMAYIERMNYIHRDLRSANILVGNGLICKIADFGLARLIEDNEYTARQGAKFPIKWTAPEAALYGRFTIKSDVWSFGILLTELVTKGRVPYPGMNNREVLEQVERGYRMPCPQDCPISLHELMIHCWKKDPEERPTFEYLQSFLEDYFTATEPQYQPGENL
Chain of Cyclin-dependent kinase 3 (Q00526 whole entry): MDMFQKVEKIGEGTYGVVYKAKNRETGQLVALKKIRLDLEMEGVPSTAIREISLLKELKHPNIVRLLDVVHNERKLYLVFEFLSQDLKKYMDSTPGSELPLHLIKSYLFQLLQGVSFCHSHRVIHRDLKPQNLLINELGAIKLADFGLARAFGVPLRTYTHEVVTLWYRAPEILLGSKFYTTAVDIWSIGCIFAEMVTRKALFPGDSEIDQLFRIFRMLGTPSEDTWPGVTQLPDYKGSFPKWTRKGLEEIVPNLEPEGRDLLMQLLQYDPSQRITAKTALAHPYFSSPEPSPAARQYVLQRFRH
Chain of Mitogen-activated protein kinase 8 (P45983 whole entry): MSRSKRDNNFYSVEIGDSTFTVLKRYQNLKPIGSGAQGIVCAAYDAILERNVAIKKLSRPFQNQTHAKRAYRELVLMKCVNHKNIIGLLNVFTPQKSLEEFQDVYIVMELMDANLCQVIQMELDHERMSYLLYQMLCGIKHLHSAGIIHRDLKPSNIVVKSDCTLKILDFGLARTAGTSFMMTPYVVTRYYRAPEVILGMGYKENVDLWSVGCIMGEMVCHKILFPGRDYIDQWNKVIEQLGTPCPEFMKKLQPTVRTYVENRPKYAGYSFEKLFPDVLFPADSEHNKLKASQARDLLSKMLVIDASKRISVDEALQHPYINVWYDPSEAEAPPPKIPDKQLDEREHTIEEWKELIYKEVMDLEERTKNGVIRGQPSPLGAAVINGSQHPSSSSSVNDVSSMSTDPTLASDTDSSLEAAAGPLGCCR
Chain of MAP kinase-activated protein kinase 2 (P49137 whole entry): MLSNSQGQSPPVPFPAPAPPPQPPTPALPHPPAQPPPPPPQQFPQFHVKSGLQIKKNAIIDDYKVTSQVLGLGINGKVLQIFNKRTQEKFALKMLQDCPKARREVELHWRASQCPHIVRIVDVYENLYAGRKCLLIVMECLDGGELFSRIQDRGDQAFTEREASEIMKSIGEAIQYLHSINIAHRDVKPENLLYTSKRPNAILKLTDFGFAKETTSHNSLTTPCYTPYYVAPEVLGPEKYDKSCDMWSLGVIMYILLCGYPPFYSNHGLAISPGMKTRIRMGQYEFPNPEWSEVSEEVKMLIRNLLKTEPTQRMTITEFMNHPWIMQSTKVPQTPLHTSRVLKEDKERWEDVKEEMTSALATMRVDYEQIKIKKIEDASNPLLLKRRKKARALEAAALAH

As for `C[C@H](O)CNc1cc(-c2[nH]c3cccnc3c2-c2ccc(F)cc2)ccn1`, the half-life in data set [1] is 1.1 h. Besides, the Tmax in [2] is less than 1 h. Moreover, the AUC is 23.4 µM·h in data set [3] and 20 µM·h in [4]. In addition, in [5], the bioavailability was determined as 85.6%. In data set [6], this compound gave a clearance of 20 mL/min/kg. Besides, the figures for the Cmax in data set [7] and in data set [8] were 10.3 µM and 6.9 µM, respectively. Further, in data set [9], the logP stood at 3.5. The Cell permeation result in the data set listed under Homo sapiens was “Permeable”. The IC50 in data set [10] is more than 25 µM; in [11] it was more than 25 µM; in data set [12], more than 10 µM; in data set [13] it was more than 30 µM; in data set [14], more than 30 µM; in data set [15], 0.001 µM. The IC50 is 0.00129 µM in data set [16]; more than 10 µM in data set [17]; more than 10 µM in data set [18]; 0.0017 µM against MAP kinase p38; more than 10 µM in data set [20]; more than 30 µM in [21]. In data set [19], the inhibition was determined as 88%.

As a reminder, the half-life is the time needed for the level to fall by half in the phase considered. Low values mean fast loss, high ones slow loss. The Tmax is the time at which the peak concentration occurs. Usually AUC stands for the area under the concentration-time curve, a measure of exposure. Low readings indicate less exposure, high ones more exposure. One may read the bioavailability as the share of a dose that reaches the circulation, judged against a reference dose that is usually intravenous. Low values mean little systemic uptake, high ones much systemic uptake. Usually clearance stands for the volume of plasma or blood freed of the substance per unit of time. A higher clearance goes with efficient removal. For orientation: Cmax means the maximum level reached in the sampled fluid or tissue. For orientation: logP means the decadic logarithm of the partition coefficient of the neutral form, usually between octanol and water. A lower logP goes with a more hydrophilic compound. Broadly, the IC50 is the concentration at which inhibition is half-maximal. Broadly, the inhibition is the percentage by which the read-out fell short of the control. High values mean a response far below the control, low ones a response near the control.
